Hits are enriched below; roughly 11% of the tested compounds scored in any of these assays.
M1 ag – agonists of M1 muscarinic receptor; CHO-M1 cells, Fluo-4 calcium fluorescence, agonist mode; stronger effect = higher value; AID 626; B-score at 10 µM; 3% of 64,000 active;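 active = fluorescence rise, raw or as B-score row- and column-corrected plate score, outside the 99.7% band of its plate's samples, either direction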
S1P1 ag-PAM – S1P1 (human) agonism or agonism potentiation; S1P1 CRE-bla cells, forskolin, beta-lactamase FRET, potentiator mode; S1P1 agonist co-added at EC20, 2 nM; 100% = saturating reference agonist, 0% = basal; 0.57% of 56,000 active; activation, % at 9.5 µM; P21453;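 active = activation above a cutoff set at the mean activation of all tested compounds plus 3 SD, cut at about 54% in these data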;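 also: forskolin at 4 µM as EC80 and the EC20 agonist is SEW2871; 100% = SEW2871 at its EC100 plus forskolin at EC80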
Target sequence (P21453 whole entry, looked up): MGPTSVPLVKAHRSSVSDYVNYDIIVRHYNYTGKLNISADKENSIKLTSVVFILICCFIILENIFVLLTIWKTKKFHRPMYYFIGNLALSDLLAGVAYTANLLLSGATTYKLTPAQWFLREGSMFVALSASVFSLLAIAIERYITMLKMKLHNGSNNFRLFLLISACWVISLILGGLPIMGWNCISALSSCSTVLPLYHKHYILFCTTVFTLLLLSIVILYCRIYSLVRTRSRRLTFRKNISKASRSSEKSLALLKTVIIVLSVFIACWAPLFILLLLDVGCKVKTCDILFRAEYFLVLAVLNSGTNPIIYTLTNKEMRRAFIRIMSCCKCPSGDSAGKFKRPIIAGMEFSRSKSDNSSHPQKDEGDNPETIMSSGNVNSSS
S1P3 ag – activates the human S1P3 receptor; Q99500; 0.1% of 60,000 active; S1P3 NFAT-BLA reporter cells, agonism, FRET ratio; relative to 1 µM S1P, basal subtracted; activation, % at 4.5 µM;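 active = activation above the screen-wide mean plus 3 SD, cut at about 4.5% in these data, passing the limit was not always enough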
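Assay system: CHO cells stably expressing human S1P3, Gα16 and NFAT-β-lactamase reporter. Timing: overnight plating, 4 h compound 37 °C, 2 h substrate RT. Signal: β-lactamase FRET emission ratio 460/535 nm. Measure: percent activation versus median 1 µM S1P response, basal-subtracted, per plate. Repeats: primary screen single test, confirmation screen in triplicate.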
D1 mod – D1 dopamine receptor (human) allosteric modulation. B-score at 10 µM. 5.9% of 58,000 active. HEK293 D1, CRE-luciferase, dopamine EC30 potentiation; actives deviate in either direction. P21728;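 active = luminescence count or its row- and column-corrected plate score outside the 99.7% band of the plate's sample wells, on either side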
M1 antag – M1 muscarinic receptor (rat) antagonism. P08482. CHO-M1 cells, Fluo-4 calcium, ACh EC80 antagonist mode; stronger effect = lower value. B-score at 10 µM. 3.4% of 64,000 active. AID 628;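 active = calcium fluorescence response, raw or row-and-column corrected B-score, differing from the plate sample mean either way at a set confidence level, mostly lower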
An asterisk follows results filed as active; / = no result given.

SMILES | M1 ag | S1P1 ag-PAM | S1P3 ag | D1 mod | M1 antag
CCOC(=O)c1ccccc1NC1CC(=O)N(c2ccccc2C)C1=O (stereo not given) | 1.2 | 15 | 0 | 0.69 | 1.8
O=c1cc(CSc2nnc(COc3ccccc3Cl)o2)nc2sccn12 | -1.5 | -12 | -1 | 2.4 | -0.13
Clc1cccc(-c2nc(-c3ccccn3)no2)c1 | -1.5 | / | / | -6.9* | 0.57
Nc1ccc(C(=O)OCCCc2nc3ccccc3[nH]2)cc1 | 0.32 | 1 | -1 | -0.67 | 0.86*
O=S(=O)(NCc1ccco1)N1CCOCC1 | -0.53 | / | -1 | -0.67 | -0.44
CCCCS(=O)(=O)NC1=NCN(Cc2ccco2)CN1 | 0.25 | -5 | 0 | -0.67 | 0.013
CCn1c(=O)c(C(=O)Nc2cccnc2)c(O)c2ccccc21 | -0.048 | 1 | -1 | 0.84 | -0.2
Cc1ccc(Cn2c(Sc3ncccn3)nc3c2c(=O)[nH]c(=O)n3C)cc1 | 0.024 | / | / | 1.4 | 0.41
COc1cc(C(=O)NCCC(=O)NC2CCCCCCC2)cc(OC)c1OC | 0.33 | 15 | 0 | -0.092 | 0.13
O=C(c1ccco1)N1CCN(CC(=O)N2c3ccccc3CCc3ccccc32)CC1 | 0.0099 | -1 | 0 | / | -0.57
Cn1c(/C=N/n2cnnc2)nc2ccccc21 | 0.3 | 0 | -1 | -0.058 | -0.14
Cc1ccccc1-n1c(SCc2c(C)noc2C)nnc1-c1c[nH]c2ccccc12 | -0.98 | -32 | 0 | -6.2* | 1.6
O=C(NC(=O)c1cccc(OC(F)(F)C(F)F)c1)OC1CCS(=O)(=O)C1 (stereo not given) | 22* | -14 | 0 | -0.65 | -19*
CCOC(=O)Cc1csc(NC(=O)COc2ccccc2OC)n1 | -1.2 | / | / | 0.087 | -1.7
Cc1ccc(-c2nc(-c3ccccn3)no2)cc1 | 0.36 | / | -1 | -7.6* | -0.59
Cc1nc(NC2=NCN(CCc3ccccc3)CN2)nc2ccccc12 | 0.14 | -14 | -2 | / | -9*
CCC(C)n1c(C)nc2c(c1=O)c1nc3ccccc3nc1n2-c1ccc2c(c1)OCCO2 (stereo not given) | -0.66 | -4 | 0 | -5.3* | -0.35
COc1ccc(/C=N/n2cnnc2SCc2ccccc2)cc1 | -0.4 | -13 | -1 | 0.015 | -0.59
COc1ccccc1-c1cc(C(=O)Nc2ccccc2SC)no1 | 1.7 | 94* | 0 | -0.17 | -0.046
Cc1[nH]nc2c1C(c1ccc3c(c1)OCO3)C(C#N)=C(N)O2 (stereo not given) | / | 4 | -1 | / | /
COCCCNC(CC(=O)Nc1ccccc1C(=O)OC)C(=O)O (stereo not given) | 0.19 | 5 | 0 | -0.6 | -0.26
O=C(NCCN1CCCCCC1)c1ccc(N2CCCC2=O)cc1 | -1.1 | -14 | 1 | 0.11 | 2.3*
COC(=O)CSc1nnc(SCc2ccc(OC)cc2)s1 | 0.34 | -13 | 0 | -2.3* | -0.31
COC(=O)c1c(NS(C)(=O)=O)sc2c1CCCC2 | -0.093 | / | / | / | 0.24
Cc1cccc(-c2nc3ccccc3c3nncn23)c1 | -0.23 | -12 | -1 | 14* | 0.57
SMILES | M1 ag | S1P1 ag-PAM | S1P3 ag | D1 mod | M1 antag
CC(NC(=O)Cc1cccs1)C(c1cccs1)N1CCOCC1 (stereo not given) | -0.32 | 7 | 1 | -0.77 | 1.7*
COc1ccc(C(=O)N2CCN(C3CCC(c4ccccc4)CC3)CC2)cc1OC (stereo not given) | -0.47 | 2 | 0 | -5.1* | -0.097
CC(C)n1c(SCC(N)=O)nc2c1c(=O)[nH]c(=O)n2C | 0.5 | 5 | -1 | -0.081 | -0.33
Cc1cc(C)n(-c2ccc(C(=O)Nc3ccccn3)cc2)n1 | -0.8 | -7 | 0 | -4.1* | 0.21
COC(=O)c1ccccc1NC(=O)c1cc2ncc(Br)cn2n1 | -0.009 | 13 | 0 | 0.34 | -0.66
COC(=O)c1cc(OC)c(OC)cc1NC(=O)Cn1nnc(-c2ccccc2Cl)n1 | 1.3 | / | -2 | 0.18 | 0.32
COc1cc(NC(=O)Cc2nn(C)c(=O)c3ccccc23)cc(OC)c1 | 0.79 | / | / | -0.48 | -1
O=C1C2ON(c3ccccc3)C(c3ccncc3)C2C(=O)N1c1ccccc1 (stereo not given) | -0.81 | -1 | -3 | / | 0.72
C=CCn1c(SCC(=O)c2cccs2)nc2sc(CC)cc2c1=O | -0.19 | 93* | -2 | 1.1 | 0.27
O=C(Nc1nc(-c2ccccc2)cs1)C1CCCCN1S(=O)(=O)c1ccccc1 (stereo not given) | 0.39 | 18 | 1 | -0.95 | -0.68
Cn1c(=O)[nH]c(=O)c2[nH]c(CN3CCN(Cc4ccccc4)CC3)nc21 | 0.91 | -20 | 1 | -4.3* | 2
Cc1cccc(Nc2nc(NC(C)C)nc(Oc3ccc(=O)n(C)n3)n2)c1 | 0.28 | 45 | -1 | -0.15 | -0.16
c1ccc(-c2noc(-c3cccc4ccccc34)n2)nc1 | -0.47 | / | -1 | -2.8* | 0.49
COc1ccc(C2NC3=C(CCC3)C3(C#N)C4(N=C(N)C23C#N)OCCO4)cc1 (stereo not given) | -0.059 | 1 | 0 | -3.5* | 0.031
COc1cccc(N2CCN(C3CC(=O)N(c4cccc(Cl)c4)C3=O)CC2)c1 (stereo not given) | 0.15 | 7 | -4 | / | -0.022
COC(=O)c1c(NC(C)=O)sc2c1CCCC2 | 0.047 | -26 | 0 | 5.5* | 0.2
CCOC(=O)C1CCCN(C2CC(=O)N(c3ccc(C)c(C)c3)C2=O)C1 (stereo not given) | 1.2 | / | -1 | 1.2 | 0.22
Cc1cc(C(=O)Nc2ccccn2)cs1 | 0.58 | -3 | -1 | -3.8* | 0.53
Cc1cc(C(=O)CSc2nnc(-c3ccco3)o2)c(C)n1Cc1ccco1 | -1 | 53 | 0 | -0.4 | -0.011
CCC(C)NC(=O)C(NS(=O)(=O)c1ccc2c(c1)c(=O)n(C)c(=O)n2C)c1ccccc1 (stereo not given) | 0.39 | -14 | 1 | -5.6* | 0.0089
CCOC(=O)C1=C(C)NC(=O)NC1c1cccnc1 (stereo not given) | -0.6 | -6 | -2 | -7.8* | 0.45
Cc1ccc(C2CC(c3ccccc3OC(F)F)Nc3ncnn32)cc1 (stereo not given) | 0.84 | -15 | 0 | 1.5 | 1.3*
CC1CCN(c2nc3ccccc3nc2C(C#N)C(=O)OC2CCCCC2)CC1 (stereo not given) | 3.2 | -1 | -1 | -0.44 | 1.5*
Cc1ccc(C2=Nc3ccccc3NC(C)(c3ccc(C)o3)C2)o1 (stereo not given) | 0.57 | -1 | -1 | 0.16 | -0.024
Cc1ccc2nc3ccc(N4CCCC4)nn3c(=O)c2c1 | -0.03 | -20 | -1 | 0.27 | -1
CN1C(=O)C(C(=O)NC(C)(C)C)C2c3ccccc3OC13CCCCC23 (stereo not given) | 0.092 | 5 | 0 | 0.63 | -0.44
CC(=O)OC1(C(F)(F)F)Oc2ccccc2NC1=O (stereo not given) | -0.36 | 2 | -1 | -1.3 | -0.11
Nn1cnnc1SCC(=O)Nc1ccc(C2CCCCC2)cc1 | -1 | -7 | -1 | -4.3* | 0.096

Compound activity deposited in PubChem BioAssay by several laboratories.
